Experimental data published in ChEMBL document CHEMBL1129423, “Hypoglycemic activity of a series of alpha-alkylthio and alpha-alkoxy carboxylic acids related to ciglitazone” (J Med Chem, 1996).
Active and inactive are the calls of the source. The calls are words filed in the database; no cut-off is given here.

Key:
[1] = system: Mus musculus; test: In vivo hypoglycemic activity expressed as percent glucose normalization in db/db mice at 0.05 mg/Kg; format: functional
[2] = system: Mus musculus; test: In vivo hypoglycemic activity expressed as percent glucose normalization in db/db mice at 0.01 mg/Kg; format: functional
[3] = system: Mus musculus; test: In vivo hypoglycemic activity expressed as percent glucose normalization in db/db mice at 0.25 mg/Kg; format: functional
[4] = system: Mus musculus; test: In vivo hypoglycemic activity expressed as percent glucose normalization in db/db mice at 5 mg/Kg; format: functional
[5] = system: Mus musculus; test: In vivo hypoglycemic activity expressed as percent glucose normalization in db/db mice at 0.1 mg/Kg; format: functional
[6] = system: Mus musculus; test: In vivo hypoglycemic activity expressed as percent glucose normalization in ob/ob mice at 0.01 mg/Kg; format: functional
In short: (§1)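 ob/ob mice received oral gavage once daily for 4 days in 0.25% (w/v) methylcellulose in water. Retro-orbital blood was taken before treatment and 24 h after the fourth dose. Glucose was measured by the hexokinase UV method. Results are % glucose normalization relative to vehicle (0%) and englitazone 100 mg/kg (100%), with significance at p<0.05.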

[7] = system: Mus musculus; test: In vivo hypoglycemic activity expressed as percent glucose normalization in ob/ob mice at 0.1 mg/Kg; format: functional; in short: as §1
[8] = system: Mus musculus; test: In vivo hypoglycemic activity expressed as percent glucose normalization in ob/ob mice at 1 mg/Kg; format: functional; in short: as §1
[9] = system: Mus musculus; test: In vivo hypoglycemic activity expressed as percent glucose normalization in db/db mice at 0.5 mg/Kg; format: functional
[10] = system: Mus musculus; test: In vivo hypoglycemic activity expressed as percent glucose normalization in db/db mice at 1 mg/Kg; format: functional
[11] = system: Mus musculus; test: In vivo hypoglycemic activity expressed as percent glucose normalization in db/db mice at 2.5 mg/Kg; format: functional
[12] = system: Mus musculus; test: In vivo hypoglycemic activity expressed as percent glucose normalization in db/db mice at 0.05 mg/Kg; Inactive; format: functional, organism-based
[13] = system: Mus musculus; test: In vivo hypoglycemic activity expressed as percent glucose normalization in db/db mice at 0.1 mg/Kg; Inactive; format: functional, organism-based
[14] = system: Mus musculus; test: In vivo hypoglycemic activity expressed as percent glucose normalization in ob/ob mice at 0.01 mg/Kg; Inactive; format: functional, organism-based; in short: as §1
[15] = system: Mus musculus; test: In vivo hypoglycemic activity expressed as percent glucose normalization in db/db mice at 5 mg/Kg; Not tested; format: functional

| SMILES | Glucose normalisation [2] [%] | Glucose normalisation [4] [%] | Glucose normalisation [5] [%] | Glucose normalisation [9] [%] | Glucose normalisation [10] [%] | other results |
| --- | --- | --- | --- | --- | --- | --- |
| CCOC(Cc1ccc2oc(Cc3nc(-c4ccccc4)oc3C)cc2c1)C(=O)O (stereo not drawn) | 69 | 100 | 100 | – | – | Glucose normalisation [1]: 97%; Glucose normalisation [3]: 100% |
| Cc1cccc(-c2nc(Cc3cc4cc(CC5SC(=O)NC5=O)ccc4o3)c(C)o2)c1 (stereo not drawn) | – | – | – | – | – | Glucose normalisation [6]: 78%; Glucose normalisation [7]: 79%; Glucose normalisation [8]: 100% |
| CCCCCCCCSC(Cc1ccc2oc(Cc3nc(-c4ccccc4)oc3C)cc2c1)C(=O)O (stereo not drawn) | – | 96 | 14 | 100 | 75 | Glucose normalisation [3]: 99% |
| CCCSC(Cc1ccc2oc(Cc3nc(-c4ccccc4)oc3C)cc2c1)C(=O)O (stereo not drawn) | – | 94 | – | 82 | 69 | Glucose normalisation [3]: 39% |
| Cc1ccccc1-c1nc(Cc2cc3cc(CC4SC(=O)NC4=O)ccc3o2)c(C)o1 (stereo not drawn) | – | – | – | – | – | Glucose normalisation [6]: 11%; Glucose normalisation [7]: 91%; Glucose normalisation [8]: 100% |
| CCCS[C@H](Cc1ccc2oc(Cc3nc(-c4ccccc4)oc3C)cc2c1)C(=O)O | – | – | – | 45 | 56 | Glucose normalisation [11]: 75% |
| CCOC(Cc1ccc2oc(Cc3nc(-c4ccc(OC)cc4)oc3C)cc2c1)C(=O)O (stereo not drawn) | 46 | – | 100 | – | 100 | Glucose normalisation [12]: inactive |
| COC(Cc1ccc2oc(Cc3nc(-c4ccccc4)oc3C)cc2c1)C(=O)O (stereo not drawn) | 44 | 94 | 83 | – | 100 | Glucose normalisation [1]: 82% |
| Cc1oc(-c2ccc(Cl)cc2)nc1Cc1cc2cc(CC3SC(=O)NC3=O)ccc2o1 (stereo not drawn) | – | – | – | – | – | Glucose normalisation [6]: 0%; Glucose normalisation [7]: 100%; Glucose normalisation [8]: 100% |
| Cc1oc(-c2ccccc2)nc1Cc1cc2cc(CC(OCCCO)C(=O)O)ccc2o1 (stereo not drawn) | – | – | 91 | – | – | Glucose normalisation [1]: 19% |
| CCO[C@@H](Cc1ccc2oc(Cc3nc(-c4ccccc4)oc3C)cc2c1)C(=O)O | 78 | – | 100 | – | – | – |
| C#CCOC(Cc1ccc2oc(Cc3nc(-c4ccccc4)oc3C)cc2c1)C(=O)O (stereo not drawn) | – | 100 | – | – | 74 | – |
| CSC(Cc1ccc2oc(Cc3nc(-c4ccccc4)oc3C)cc2c1)C(=O)O (stereo not drawn) | – | – | 26 | 100 | 89 | Glucose normalisation [3]: 16% |
| Cc1oc(-c2cccc(F)c2)nc1Cc1cc2cc(CC3SC(=O)NC3=O)ccc2o1 (stereo not drawn) | – | – | – | – | – | Glucose normalisation [6]: 12%; Glucose normalisation [7]: 88%; Glucose normalisation [8]: 100% |
| Cc1oc(-c2ccccc2)nc1Cc1cc2cc(CC(OCc3ccccc3)C(=O)O)ccc2o1 (stereo not drawn) | 74 | – | 100 | – | – | Glucose normalisation [1]: 100% |
| CCCOC(Cc1ccc2oc(Cc3nc(-c4ccccc4)oc3C)cc2c1)C(=O)O (stereo not drawn) | 43 | 100 | 100 | – | 100 | Glucose normalisation [1]: 76% |
| CCO[C@H](Cc1ccc2oc(Cc3nc(-c4ccccc4)oc3C)cc2c1)C(=O)O | 16 | – | 19 | – | 74 | – |
| Cc1oc(-c2ccccc2)nc1Cc1cc2cc(CC3SC(=O)NC3=O)ccc2o1 (stereo not drawn) | – | – | – | – | – | Glucose normalisation [6]: 76%; Glucose normalisation [7]: 93% |
| CCSC(Cc1ccc2oc(Cc3nc(-c4ccccc4)oc3C)cc2c1)C(=O)O (stereo not drawn) | – | 86 | – | 80 | 60 | Glucose normalisation [3]: 3% |
| Cc1oc(-c2ccccc2)nc1Cc1cc2cc(CC(SCc3ccccc3)C(=O)O)ccc2o1 (stereo not drawn) | – | 100 | – | 93 | 88 | Glucose normalisation [13]: inactive; Glucose normalisation [3]: 72% |
| CCCS[C@@H](Cc1ccc2oc(Cc3nc(-c4ccccc4)oc3C)cc2c1)C(=O)O | – | – | – | 52 | 91 | Glucose normalisation [11]: 69% |
| C=CCOC(Cc1ccc2oc(Cc3nc(-c4ccccc4)oc3C)cc2c1)C(=O)O (stereo not drawn) | 27 | 92 | 85 | – | 85 | Glucose normalisation [1]: 91% |
| Cc1oc(-c2ccccc2)nc1Cc1cc2cc(CC(Sc3ccccc3)C(=O)O)ccc2o1 (stereo not drawn) | – | 70 | 86 | 100 | 90 | Glucose normalisation [3]: 92% |
| Cc1oc(C2CCCCC2)nc1Cc1cc2cc(CC3SC(=O)NC3=O)ccc2o1 (stereo not drawn) | – | – | – | – | – | Glucose normalisation [7]: 90%; Glucose normalisation [8]: 100%; Glucose normalisation [14]: inactive |
| CCOC(C(=O)O)c1ccc2oc(Cc3nc(-c4ccccc4)oc3C)cc2c1 (stereo not drawn) | – | – | – | – | – | Glucose normalisation [15]: 9% |
| CCOC(Cc1ccc2oc(Cc3nc(-c4ccco4)oc3C)cc2c1)C(=O)O (stereo not drawn) | 63 | – | 100 | – | 100 | – |
| CCOC(Cc1ccc2oc(Cc3nc(-c4cccs4)oc3C)cc2c1)C(=O)O (stereo not drawn) | 98 | – | 100 | – | 100 | Glucose normalisation [1]: 100% |
| CCOC(CCc1ccc2oc(Cc3nc(-c4ccccc4)oc3C)cc2c1)C(=O)O (stereo not drawn) | – | 100 | – | 75 | 90 | Glucose normalisation [3]: 13% |
